PglD inh – C. jejuni PglD acetyltransferase inhibitors, primary screen, biochemical, DTNB colorimetric, single point; inhibition, % at 12.5 µM; UDP-N-acetylbacillosamine N-acetyltransferase PglD (Campylobacter jejuni); AID 602405, 2012; purified PglD enzyme, DTNB colorimetric CoA detection; actives 0.098% (n = 360,000); in the data active = inhibition above about 16%, passing the limit was not always enough
rRNA inh HTS – reduced GFP signal of wild-type E. coli, primary screen, bacterial rRNA inhibitor project, GFP/RFP fluorescence, OD600, single point; AID 720706, 2013; actives 1.6% (n = 350,000); GFP signal change (wild-type ribosome), % (concentration not given with the values); E. coli WT GFP vs humanized-ribosome RFP mutants, 24 h; active compounds read low; DMSO median 0, no signal -100;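 active = significant combined selectivity score with lowered wild-type GFP, culture density cut under 30%, mutant RFP and density less affected; inactive = any of these conditions unmet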
SUMO Mot1 rescue – yeast Mot1-301 growth rescue at high temperature, primary screen, SUMOylation pathway inhibitor project, S. cerevisiae, ATP luminescence, 38.5C. AID 2716, 2010. S. cerevisiae Mot1-301 growth rescue; percent above DMSO median, 100 means doubled. growth rescue, % at 18.8 µM. actives 1% (n = 320,000);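 active = every valid replicate shows activation above 250% relative to neutral control wells; inactive = the rest, any valid replicate at or below 250%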;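 note: OY570 slx delta 5 strain wells were the positive control but not used for scaling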
Cneo AK release – Cryptococcus neoformans cell lysis inducers, primary screen, AK release luminescence, single concentration. C. neoformans lysis, adenylate kinase release luminescence, 4 h; normalised: neutral wells 0, clomiphene wells 100. lysis activity, % at 15 µM. actives 0.2% (n = 360,000). AID 651654, 2012;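 active = mean lysis activity across replicates of at least 80%, whatever share of replicates individually reach that level; inactive = mean lysis activity below 80%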
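Assay system: C. neoformans cells. Amount: yeast cell density of 5 × 10^6 cells/mL. Technique: AK luminescence. Buffer or medium: YPD. Times: static 4 h at 37 °C with compound, 1 h detection. Dosing: single-point compound dose. Read-out: lysis from increased AK signal.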
Yeast superoxide – reduction of superoxide in aged yeast, primary screen, HTS; AID 2690, 2010; superoxide response (% of plate mean), % at 10 µM; S. cerevisiae aged cells, superoxide DHE fluorescence; active compounds read low; actives 0.18% (n = 330,000);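 active = superoxide response under a set limit, about three screen SD below normal, cut at about 65% in these data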;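 note: yeast aged for seven days with compound at 30 °C before DHE staining; 100% = average MFI of all compound-treated wells on the plate with controls excluded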
Yeast Mot1 SUMO – growth restoration of Mot1-301 yeast on galactose, dose response, SUMO pathway inhibitor project, whole organism, S. cerevisiae, ATP luminescence, cherry-picked samples. S. cerevisiae Mot1-301 galactose growth, 24 h; -100 = growth of slx-deleted rescue strain. shares compounds with SUMO Mot1 rescue. 2,300 tested, under 10 active. growth activity, percent, % at 42 µM;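 active = Signal drops as the depositor expects, and the fitted half-maximal dose is no more than ten times the top valid tested dose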;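 note: more negative values mean stronger growth rescue toward the control strain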
Numbers without * were called inactive; . = no result shown; + = active, no number. Shown are actives, neighbours in structure and some others; about 2.2% of the full set was active somewhere.

SMILES	PglD inh	rRNA inh HTS	SUMO Mot1 rescue	Cneo AK release	Yeast superoxide	Yeast Mot1 SUMO
O=C(NCc1csc(-c2cccs2)n1)Nc1ccc(F)cc1F	.	15.2	437.8*	.	95.1	-0.4
Cc1cccn2c(=O)c3cc(C(=O)NCc4cccnc4)c(=N)n(C(C)C)c3nc12	.	.	759.4*	-0.9	97.6	0.3
C[C@@H]1CN([C@@H](C)CO)C(=O)Cc2cc(NC(=O)Nc3ccccc3)ccc2O[C@H]1CN(C)C(=O)Nc1cccc2ccccc12	0.0	-3.2	.	-0.6	.	.
O=C1CC(C(=O)N2CCCc3ccccc32)CN1c1ccc(F)cc1 (stereo not given)	7.0	10.4	-4.3	0.5	104.5	.
S=C(Nc1ccccc1Cl)N1CCOCC1	.	.	651.3*	.	106.9	1.3
COc1ccc(-c2cc(C(F)(F)F)nc(N)n2)cc1	-5.5	6.9	-14.4	-0.1	103.2	.
Cc1nc2ccccc2n(CC(=O)Nc2cc(Cl)cc(Cl)c2)c1=O	.	4.1	+	.	100.3	0.8
CC(C)C(=O)Nc1ccc2c(c1)C(=O)N(C)[C@@H]1CC[C@H](CC(=O)NCc3ccc(F)cc3)O[C@@H]1CO2	13.3	-0.3	.	-3.5	.	.
C[C@@H]1CN([C@H](C)CO)C(=O)c2cccc(NS(=O)(=O)c3ccc(F)cc3)c2O[C@H]1CN(C)CC1CCCCC1	-0.2	0.4	.	-3.6	.	.
C[C@H]1CN([C@@H](C)CO)C(=O)c2cccc(NC(=O)C3CC3)c2O[C@@H]1CN(C)Cc1ccc(C(=O)O)cc1	-2.7	2.9	.	-1.6	.	.
CC(C)C(NC(=O)c1ccccc1)C(=O)NCC(c1ccccc1)N(C)C (stereo not given)	.	-4.9	+	.	108.4	-0.1
C[C@@H]1CN([C@H](C)CO)C(=O)c2cc(NS(=O)(=O)c3cccs3)ccc2O[C@@H](C)CCCCO[C@@H]1CN(C)CC1CCCCC1	1.0	2.8	.	4.1	.	.
O=C1CC(c2ccccc2)c2ccc(O)cc2O1 (stereo not given)	1.6	.	+	-4.3	97.9	0.4
CC12CCC(=O)N1C(C(=O)Nc1cccc3ccccc13)CS2 (stereo not given)	3.1	.	-8.6	1.9	94.4	.
O=C(CSc1n[nH]c(-c2cccs2)n1)N1CCOCC1	-1.0	12.8	-0.4	1.6	97.6	.
Cc1noc(C)c1S(=O)(=O)N(C)C[C@H]1Oc2ccc(NC(=O)Nc3ccccc3)cc2CC(=O)N([C@@H](C)CO)C[C@H]1C	.	1.9	.	.	.	.
C[C@@H]1CCCCO[C@@H](CN(C)Cc2ccncc2)[C@H](C)CN([C@@H](C)CO)C(=O)c2cc(NS(=O)(=O)c3ccc(F)cc3)ccc2O1	0.4	0.8	.	-0.6	.	.
CCCNC(=O)N(C)C[C@@H]1Oc2ncc(-c3ccccc3F)cc2C(=O)N([C@@H](C)CO)C[C@@H]1C	.	4.3	.	.	.	.
O=C(CCC(=O)OCC(=O)c1ccc(Br)cc1)Nc1cccc2cccnc12	.	.	428.9*	-1.3	111.3	0.3
O=C(CSc1ncccc1C(=O)O)NC1CCCCC1	-3.6	4.3	419.9*	-1.4	94.0	0.7
COc1ccc(S(=O)(=O)Nc2ccccc2C(=O)NCc2cccnc2)cc1C	5.4	-3.0	-10.6	1.1	96.0	.
CO[C@H]1CN(C)C(=O)c2cc(NC(=O)Cc3ccccc3)ccc2OC[C@H](C)NC[C@H]1C	-0.8	2.5	.	-2.6	.	.
O=C(CSc1nc(O)cc(=O)n1-c1ccccc1)NC1CCCCC1	.	.	583.8*	.	100.0	0.4
O=Nc1c(-c2cccc([N+](=O)[O-])c2)nc2ncccn12	2.1	-3.6	556.1*	-3.0	109.9	-0.1
Nc1nc2ccccc2cc1-c1cccs1	-2.2	-13.2	435.2*	-2.2	96.9	-0.9
SMILES	PglD inh	rRNA inh HTS	SUMO Mot1 rescue	Cneo AK release	Yeast superoxide	Yeast Mot1 SUMO
O=C(Nc1ccccc1)N[C@@H]1CC[C@@H](CCNS(=O)(=O)c2cccc(F)c2)O[C@H]1CO	-1.4	-2.5	.	-2.8	.	.
COc1ccc(/C=C/C(=O)N2CCC(C(N)=O)CC2)cc1S(=O)(=O)N1CCOCC1	12.9	9.3	714.3*	-1.2	97.3	-0.7
CO[C@H]1CN(C)C(=O)c2cc(NC(=O)NC(C)C)ccc2OC[C@@H](C)N(C)C[C@H]1C	3.9	-0.6	.	3.7	.	.
CC(C)NC(=O)NC(=O)COC(=O)CCCSc1nc2ccccc2s1	0.1	4.0	504.6*	2.8	99.2	0.1
CCCOc1ccccc1C1NC(=O)NC(C)=C1C(=O)OCc1ccccc1 (stereo not given)	-5.7	.	735.0*	3.0	88.2	-0.3
Cc1ccccc1Nc1cc(=O)oc2ccccc12	3.7	.	370.2*	2.8	101.4	0.8
CCc1ccc(-c2nc(SCC(=O)N3CCOCC3)n[nH]2)cc1	.	-5.5	526.5*	.	134.0	1.0
O=C1CCCCN1CCC(=O)N1CCCC(N2CCN(c3cccc(Cl)c3)CC2)C1 (stereo not given)	-3.9	1.4	-8.7	6.5	95.0	.
CCOC(=O)CSc1nnc2c3ccccc3n(C)c2n1	-6.8	5.9	-2.4	-0.6	100.3	.
Cc1ccc(NS(=O)(=O)c2ccc(NC(=O)C3CCCO3)cc2)cc1 (stereo not given)	-6.2	.	469.1*	-0.9	98.5	0.2
O=C(COC(=O)CCSc1ccccc1)NCc1ccccc1	-1.3	0.8	3.6	1.4	126.9	.
CN(C)S(=O)(=O)c1cccc(NC(=O)C(c2ccccc2)c2ccccc2)c1	-1.4	5.2	403.9*	-0.1	83.4	0.1
COCCNC(=O)C[C@H]1C[C@@H]2c3cc(NC(=O)COC)ccc3O[C@@H]2[C@@H](CO)O1	-0.9	3.8	.	1.6	.	.
CC(=O)Nc1ccc2c(c1)c1ccccc1n2C(C)=O	.	.	485.0	.	104.2	.
CCOc1ccc(OCCCC(=O)N2CCN(S(=O)(=O)c3ccccc3C#N)CC2)cc1	2.6	-12.5	-10.2	0.2	116.9	.
COc1ccc(-n2cc(-c3ccccc3)[nH]c2=S)c(OC)c1	2.7	-4.0	-23.7	1.9	86.3	.
O=C(CSc1nnc(CNC(=O)c2ccccc2F)o1)NCCc1ccccc1	-2.7	.	+	-0.7	103.2	0.5
